Laboratory results: ChEMBL document CHEMBL1921792, “Synthesis and anticonvulsant activity of trans- and cis-2-(2,6-dimethylphenoxy)-N-(2- or 4-hydroxycyclohexyl)acetamides and their amine analogs” (Bioorg Med Chem, 2011)
Active and inactive are the calls of the source.

How the values were obtained:
Type in all cases: functional, organism-based
Mus musculus [1] = test: Anticonvulsant activity in mouse assessed as protection against maximal electric shock-induced seizures at 300 mg/kg, ip after 4 hrs; design: dose 300 mg/kg
Method in brief: (§1)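 Phase I maximal electroshock screen in mice. Compound given ip as a suspension in 0.5% methylcellulose at 30, 100 or 300 mg/kg, tested at 30 min and 4 h. Small groups (1–8); result is number protected/number tested.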

Mus musculus [2] = test: Anticonvulsant activity against subcutaneous pentylenetetrazole-induced seizures in mouse at 300 mg/kg, ip after 4 hrs; design: dose 300 mg/kg
Method in brief: (§2)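 Phase I screen in mice. Compound given ip as a suspension in 0.5% methylcellulose, read at 30 min and 4 h. Pentylenetetrazole 85 mg/kg in 0.9% NaCl was injected sc into the posterior midline and animals watched ≥30 min. Protection meant no clonic spasm lasting ≥5 s. Groups of 1–8 animals; result is protected/tested.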

Mus musculus [3] = test: Anticonvulsant activity in mouse assessed as protection against maximal electric shock-induced seizures at 30 mg/kg, ip after 0.5 hrs; design: dose 30 mg/kg; method in brief: as §1
Mus musculus [4] = test: Anticonvulsant activity in mouse assessed as protection against maximal electric shock-induced seizures at 300 mg/kg, ip after 0.5 hrs; design: dose 300 mg/kg; method in brief: as §1
Mus musculus [5] = test: Anticonvulsant activity against subcutaneous pentylenetetrazole-induced seizures in mouse at 100 mg/kg, ip after 4 hrs; design: dose 100 mg/kg; method in brief: as §2
Mus musculus [6] = test: Anticonvulsant activity against subcutaneous pentylenetetrazole-induced seizures in mouse at 100 mg/kg, ip after 0.5 hrs; design: dose 100 mg/kg; method in brief: as §2
Mus musculus [7] = test: Anticonvulsant activity against subcutaneous pentylenetetrazole-induced seizures in mouse at 30 mg/kg, ip after 4 hrs; design: dose 30 mg/kg; method in brief: as §2
Mus musculus [8] = test: Anticonvulsant activity in mouse assessed as protection against maximal electric shock-induced seizures at 100 mg/kg, ip after 0.5 hrs; design: dose 100 mg/kg; method in brief: as §1
Mus musculus [9] = test: Anticonvulsant activity against subcutaneous pentylenetetrazole-induced seizures in mouse at 30 mg/kg, ip after 0.5 hrs; design: dose 30 mg/kg; method in brief: as §2
Rattus norvegicus [10] = test: Anticonvulsant activity in rat assessed as protection against maximal electric shock-induced seizures at 30 mg/kg, po after 4 hrs; design: dose 30 mg/kg
Method in brief: (§3)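 MES test in rats dosed orally at 30 mg/kg as a suspension in 0.5% methylcellulose, read at 0.25–4 h. Four rats per time point; result is protected/tested.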

Rattus norvegicus [11] = test: Anticonvulsant activity in rat assessed as protection against maximal electric shock-induced seizures at 30 mg/kg, po after 0.5 hrs; design: dose 30 mg/kg; method in brief: as §3
Mus musculus [12] = test: Anticonvulsant activity in mouse assessed as protection against maximal electric shock-induced seizures at 100 mg/kg, ip after 4 hrs; design: dose 100 mg/kg; method in brief: as §1
Mus musculus [13] = test: Anticonvulsant activity in mouse assessed as protection against maximal electric shock-induced seizures at 30 mg/kg, ip after 4 hrs; design: dose 30 mg/kg; method in brief: as §1
Rattus norvegicus [14] = test: Anticonvulsant activity in rat assessed as protection against maximal electric shock-induced seizures at 30 mg/kg, po after 2 hrs; design: dose 30 mg/kg; method in brief: as §3
Mus musculus [15] = test: Anticonvulsant activity against subcutaneous pentylenetetrazole-induced seizures in mouse at 300 mg/kg, ip after 0.5 hrs; design: dose 300 mg/kg; method in brief: as §2
Rattus norvegicus [16] = test: Anticonvulsant activity in rat assessed as protection against maximal electric shock-induced seizures at 30 mg/kg, po after 1 hr; design: dose 30 mg/kg; method in brief: as §3

Measured: Activity

Cc1cccc(C)c1OCC(=O)NC1CCCCC1O (racemic; 4)
active: Mus musculus [4]
inactive: all other assays above
